We go through nine molecules from ChEMBL document CHEMBL1135746, “Structure-activity relationships of the antimalarial agent artemisinin. 7. Direct modification of (+)-artemisinin and in vivo antimalarial screening of new, potential preclinical antimalarial candidates” (J Med Chem, 2002).

For experiment [1], the system named is Plasmodium berghei. The experiment in a line: Antimalarial activity in Plasmodium berghei infected mice (Mus musculus) at 32 mg/kg/day peroral dose. In kind it is functional. To be noted: route oral. The method in brief:
(§1)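 CD-1 mice (16-18 g), quarantined 2 weeks, then infected with P. berghei (Thompson test). Treatment was given on days 3-5 postinfection. Subcutaneous dosing was a single injection; oral dosing was by gavage of a peanut-oil suspension. Groups of 5 mice were used. Survival was scored out of 5 and parasitemia was followed up to 60 days postinfection.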

Experiment [2] has as its system Plasmodium berghei. As to the kind of experiment: Effective dose ED90 against Plasmodium berghei N in mice (Mus musculus) malaria model after oral administration. In kind it is functional.
The subject of experiment [3] is Plasmodium yoelii. As to the kind of experiment: Effective subcutaneous dose ED90 against Plasmodium yoelii NS. In kind it is functional.
Experiment [4] concerns Plasmodium berghei. As to the kind of experiment: Antimalarial activity in Plasmodium berghei infected mice (Mus musculus) at 128 mg/kg/day peroral dose. To be noted: route oral. In kind it is functional. The essentials: as §1
In experiment [5] the test system is Plasmodium berghei. As to the kind of experiment: Antimalarial activity in Plasmodium berghei infected mice (Mus musculus) at 32 mg/kg/day subcutaneous dose. In kind it is functional. The essentials:
as §1

The test system of experiment [6] is Plasmodium berghei. The experiment in a line: Antimalarial activity in Plasmodium berghei infected mice (Mus musculus) at 8 mg/kg/day subcutaneous dose. It counts as functional. The essentials:
as §1

The subject of experiment [7] is Plasmodium berghei. As to the kind of experiment: Effective dose ED50 against Plasmodium berghei N in mice (Mus musculus) malaria model after subcutaneous administration. It counts as functional.
Experiment [8] concerns Plasmodium berghei. As to the kind of experiment: Antimalarial activity in Plasmodium berghei infected mice (Mus musculus) after 128 mg/kg/day subcutaneous dose. In kind it is functional. The essentials: as §1
For experiment [9], the system named is Plasmodium falciparum. As to the kind of experiment: Inhibitory activity against Plasmodium falciparum D6. In kind it is functional, organism-based. The method in brief:
(§2)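 Parasitized human red blood cells were used in short-term microtitre cultures. Compounds were dissolved in DMSO and diluted 400-fold in culture medium with plasma, giving a starting concentration of at least 12 500 ng/mL. Activity was measured as inhibition of parasite uptake of a radiolabelled nucleic acid precursor.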

The test system of experiment [10] is Plasmodium berghei. As to the kind of experiment: Antimalarial activity in Plasmodium berghei infected mice (Mus musculus) at 8 mg/kg/day peroral dose. In kind it is functional. Conditions: route oral. The essentials:
as §1

In experiment [11] the test system is Plasmodium falciparum. The experiment in a line: Inhibitory activity against Plasmodium falciparum K1. In kind it is functional, organism-based.
Experiment [12] has as its system Plasmodium yoelii. The experiment in a line: Effective dose ED90 against Plasmodium yoelii sspNS on subcutaneous dose. In kind it is functional. Conditions: sc.
Experiment [13] relates to Plasmodium falciparum. The experiment in a line: Inhibitory activity against Plasmodium falciparum NF54. It counts as functional, organism-based.
Experiment [14] deals with Plasmodium berghei. As to the kind of experiment: Effective dose ED50 against Plasmodium berghei N in mice (Mus musculus) malaria model after peroral administration. In kind it is functional.
Experiment [15] relates to Plasmodium berghei. The experiment in a line: (§3) Effective dose ED90 against Plasmodium berghei N in mice (Mus musculus) malaria model after subcutaneous administration. It counts as functional. To be noted: Plasmodium berghei, sc; read-out: ED90.
Experiment [16] deals with Plasmodium yoelii. The experiment in a line: Effective subcutaneous dose ED50 against Plasmodium yoelii sspNS. It counts as functional. To be noted: sc.
For experiment [17], the system named is Plasmodium falciparum. The experiment in a line: Inhibitory activity against Plasmodium falciparum W2. It counts as functional, organism-based. The essentials:
as §2

The test system of experiment [18] is Plasmodium berghei. As to the kind of experiment: (§4) Effective dose ED90 against Plasmodium berghei N in mice (Mus musculus) malaria model after peroral administration. It counts as functional. Conditions: po.
The test system of experiment [19] is Plasmodium yoelii. As to the kind of experiment: Percent suppression of Plasmodium […] NS infection in mice (Mus musculus) malaria model after 10 mg/kg peroral dose. It counts as functional. Conditions: route oral.
The subject of experiment [20] is Plasmodium berghei. The experiment in a line: Effective dose against Plasmodium berghei N in mice (Mus musculus) malaria model after peroral administration. In kind it is functional. To be noted: po.
Experiment [21] relates to Plasmodium berghei. As to the kind of experiment: Percent suppression of Plasmodium berghei N infection in mice (Mus musculus) malaria model after peroral dose. It counts as functional.
Experiment [22] has as its system Plasmodium yoelii. The experiment in a line: Effective dose against Plasmodium yoelii NS after 10 mg/kg peroral dose in mice (Mus musculus) malaria model; Not active. It counts as functional, organism-based. Further details: dose 10 mg/kg.
In experiment [23] the test system is Plasmodium berghei. The experiment in a line: Effective dose Plasmodium berghei N in mice (Mus musculus) malaria model after subcutaneous administration. In kind it is functional. To be noted: sc. The method in brief:
(§5)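 Peters' 4-day test: two batches of five male random-bred Swiss albino mice (18-22 g) were inoculated i.v. with 2 × 10⁶ P. berghei N-parasitized RBC. Drug was given once daily for four consecutive days. Compounds were dissolved in DMSO, then diluted in water for subcutaneous or oral dosing. Parasitemia was read the day after the last treatment.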

For experiment [24], the system named is Plasmodium berghei. The experiment in a line: Effective dose ED50 against Plasmodium berghei N and Plasmodium species infected mice (Mus musculus) after peroral dose. In kind it is functional. Conditions: po. The essentials:
as §5

The test system of experiment [25] is Plasmodium berghei. As to the kind of experiment: Effective dose against Plasmodium berghei N in mice (Mus musculus) malaria model after subcutaneous administration. In kind it is functional. Conditions: sc. The method in brief: as §5
Experiment [26] deals with Plasmodium berghei. The experiment is described as §4. To be noted: po. It counts as functional. The essentials:
as §5
This is another data set of the same source.

The test system of experiment [27] is Plasmodium yoelii. As to the kind of experiment: Effective dose after oral administration against Plasmodium yoelii sspNS for 90%inhibition in presence of DMSO. It counts as functional.
The test system of experiment [28] is Plasmodium yoelii. As to the kind of experiment: Effective subcutaneous dose ED90 in SSV against Plasmodium yoelii sspNS. Conditions: sc. In kind it is functional.
In experiment [29] the test system is Plasmodium yoelii. As to the kind of experiment: Effective subcutaneous dose ED50 in SSV against Plasmodium yoelii sspNS. It counts as functional. To be noted: sc.
For experiment [30], the system named is Plasmodium yoelii. As to the kind of experiment: Effective dose after oral administration against Plasmodium yoelii sspNS for 50%inhibition in presence of DMSO. In kind it is functional.
In experiment [31] the test system is Plasmodium berghei. Described as §3. To be noted: sc. In kind it is functional. The essentials: as §5
For experiment [32], the system named is Plasmodium yoelii. The experiment in a line: Effective subcutaneous dose ED90 against Plasmodium yoelii sspNS. To be noted: Plasmodium yoelii, sc; read-out: ED90. It counts as functional.
The subject of experiment [33] is Plasmodium berghei. The experiment in a line: Effective dose ED90 against Plasmodium berghei N in mice (Mus musculus) malaria model after subcutaneous dose. Conditions: sc.
Where [34] appears, read: Plasmodium berghei, po, read-out: ED50.
The mark [35] stands for this setting: Plasmodium berghei, sc, read-out: ED50.

Values after ≈ are worked out from the molar mass of the structure shown. Values joined by “and” are separate entries in the source; they are usually repeats but may differ in a detail not shown here. Equal entries are not always repeated. Active and inactive are the calls of the source. The calls are words filed in the database; no cut-off is given here. Bounds are passed on as bounds.

In general, IC50 refers to the midpoint of a concentration-inhibition curve. Consider `C[C@@H]1CC[C@H]2[C@@H](CCCc3ccccc3)CO[C@@H]3OC4(C)CC[C@@H]1[C@]32OO4` (single isomer, unassigned), for which the Activity in the experiment on Plasmodium berghei [1] is 4; with Plasmodium berghei [4] it was 5; with Plasmodium berghei [5] it was 5; in the experiment on Plasmodium berghei [6], 0; in the experiment with Plasmodium berghei [8], 5; with Plasmodium berghei [10], 0. Moreover, the results for the ED90 with Plasmodium berghei [2], in the experiment with Plasmodium yoelii [3] and in the experiment with Plasmodium berghei [7] were 3.4, 0.9 and 1, respectively. Further, the IC50 in the experiment with Plasmodium falciparum [9] was determined as 0.9 ng/mL (≈ 0.00242 µM).
What is called ED50 is the dose that gives a 50% effect, or the effect in half of the subjects. Consider `C[C@@H]1CC[C@H]2[C@@H](CCCc3cccc(F)c3)CO[C@@H]3OC4(C)CC[C@@H]1[C@]32OO4` (single isomer, unassigned), for which the IC50 was 11.6 ng/mL (≈ 0.0296 µM) with Plasmodium falciparum [11], 41.8 ng/mL (≈ 0.107 µM) with Plasmodium falciparum [13], 26.8 ng/mL (≈ 0.0687 µM) with Plasmodium falciparum [17] and 8.28 ng/mL (≈ 0.0212 µM) in the experiment on Plasmodium falciparum [9]. Further, the values for the ED90 in the experiment with Plasmodium yoelii [12], in the experiment on Plasmodium berghei [15] and in the experiment with Plasmodium berghei [18] were 1 mg/kg, 0.85 mg/kg and 3.4 mg/kg, respectively. In addition, the values for the ED50 in the experiment with Plasmodium berghei [14] (setting [34]), in the experiment with Plasmodium yoelii [16] and in the experiment on Plasmodium berghei [7] (setting [35]) were 0.9 mg/kg, 0.58 mg/kg and 0.46 mg/kg, respectively.
For the molecule `C[C@@H]1CC[C@H]2[C@@H](CCCC(F)(F)F)CO[C@@H]3OC4(C)CC[C@@H]1[C@]32OO4` (single isomer, unassigned), the Activity turned out to be 0.3% in the experiment on Plasmodium yoelii [19] and 6.5% with Plasmodium berghei [21]. This molecule also showed an ED50 in the experiment on Plasmodium berghei [20] above 10 mg/kg. Further, the ED90 with Plasmodium berghei [20] was above 10 mg/kg. For the same molecule, the IC50 with Plasmodium falciparum [17] amounted to 8.87 ng/mL (≈ 0.0243 µM); in the experiment on Plasmodium falciparum [9], 12.5 ng/mL (≈ 0.0342 µM). Further, the NA entry in the experiment with Plasmodium yoelii [22] was “inactive”.
Consider `C=C[C@H]1CN2CC[C@H]1C[C@H]2[C@H](O)c1ccnc2ccc(OC)cc12` [QUININE], for which the results for the IC50 in the experiment with Plasmodium falciparum [13], in the experiment with Plasmodium falciparum [17] and in the experiment with Plasmodium falciparum [9] were 9.08 ng/mL (≈ 0.028 µM), 150 ng/mL (≈ 0.462 µM) and 160 ng/mL (≈ 0.492 µM), respectively. Besides, the ED50 with Plasmodium berghei [14] (setting [34]) was 71 mg/kg; in the experiment on Plasmodium berghei [7] (setting [35]) it was 83 mg/kg. The ED90 in the experiment on Plasmodium berghei [15] was 1050 mg/kg; in the experiment with Plasmodium berghei [18], 118 mg/kg.
`COc1ccc(CCC[C@H]2CO[C@@H]3OC4(C)CC[C@H]5[C@H](C)CC[C@@H]2[C@@]35OO4)cc1` (single isomer, unassigned): the Activity with Plasmodium berghei [1] was determined as 5; in the experiment on Plasmodium berghei [4], 5; in the experiment with Plasmodium berghei [5], 5; with Plasmodium berghei [6], 0; in the experiment on Plasmodium berghei [8] it was 5; in the experiment on Plasmodium berghei [10] it was 0.
With `C[C@H]1[C@H](OC(=O)CCC(=O)[O-])O[C@@H]2O[C@@]3(C)CC[C@H]4[C@H](C)CC[C@@H]1[C@@]24OO3.[Na+]` [SODIUM ARESUNATE], the ED50 was above 10 mg/kg in the experiment on Plasmodium berghei [23]; 1.6 mg/kg in the experiment on Plasmodium berghei [14]; 2.4 mg/kg with Plasmodium berghei [14] (setting [34]); 0.8 mg/kg and 1.8 mg/kg in the experiment with Plasmodium berghei [7]. Moreover, the ED90 in the experiment on Plasmodium berghei [24], with Plasmodium berghei [25] and in the experiment with Plasmodium berghei [26] was above 10 mg/kg each time.
Consider `C[C@@H]1CC[C@H]2[C@@H](CCCc3ccc(F)cc3)CO[C@@H]3OC4(C)CC[C@@H]1[C@]32OO4` (single isomer, unassigned), for which the Activity is given as 5 in the experiment on Plasmodium berghei [1]; 5 with Plasmodium berghei [4]; 5 with Plasmodium berghei [5]; 0 in the experiment with Plasmodium berghei [6]; 5 with Plasmodium berghei [8]; 1 with Plasmodium berghei [10].
As for `C[C@@H]1CC[C@H]2[C@@H](CCCc3cc(F)cc(F)c3)CO[C@@H]3OC4(C)CC[C@@H]1[C@]32OO4` (single isomer, unassigned), the IC50 with Plasmodium falciparum [11] turned out to be 3.2 ng/mL (≈ 0.00783 µM); in the experiment on Plasmodium falciparum [17] it was 6.5 ng/mL (≈ 0.0159 µM); in the experiment with Plasmodium falciparum [9], 0.82 ng/mL (≈ 0.00201 µM). Moreover, the ED90 in the experiment on Plasmodium yoelii [27] worked out at 7.5 mg/kg; in the experiment with Plasmodium berghei [15] it was 2 mg/kg; in the experiment with Plasmodium yoelii [28] it was 6.5 mg/kg; with Plasmodium berghei [18], 5.7 mg/kg. Besides, the ED50 was 1.3 mg/kg with Plasmodium berghei [7] (setting [35]), 2.2 mg/kg in the experiment on Plasmodium yoelii [29] and 2.3 mg/kg in the experiment with Plasmodium yoelii [30].
On to `CCN(CC)CCCC(C)Nc1ccnc2cc(Cl)ccc12` (centres undefined) [CHLOROQUINE], for which the ED90 in the experiment on Plasmodium berghei [31] came to 3.4 mg/kg; in the experiment on Plasmodium berghei [15] it was 3 mg/kg; in the experiment on Plasmodium yoelii [32] it was 28 mg/kg; in the experiment with Plasmodium berghei [33] it was 1.8 mg/kg. The ED50 was 1.6 mg/kg in the experiment with Plasmodium yoelii [16] and 1.5 mg/kg in the experiment on Plasmodium berghei [7] (setting [35]).
